Values belong to the molecule of their own block, whether it stands above or below them. No end group written: not given here.
Legend:
[1] = target: T1, CAL PDZ domain (CALP) (Homo sapiens, UniProt Q9HD26); experiment: Fluorescence polarization competition binding, CALP with F*C-GBG4_10 reporter
[2] = target: T1, CAL PDZ domain (CALP); experiment: Fluorescence polarization competition binding, CALP with F*C-SSR5_10 reporter
How it was run: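 Competition FP using fluorescein-5-maleimide-labelled Cys-peptide reporter in FP buffer: storage buffer (25 mM Tris pH 8.5, 150 mM NaCl, 0.02% NaN3, 0.1 mM TCEP or 1 mM DTT) plus 0.1 mg/mL bovine IgG and 0.5 mM Thesit. Unlabelled Cys-peptides titrated into reporter–protein mix, 15 min at 24 °C. Ex 485/em 525 nm. Ki fit with free protein from exact cubic solution, using known reporter Kd.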

[3] = target: T2, NHERF1 PDZ1 domain (N1P1) (Homo sapiens, UniProt O14745); experiment: Fluorescence polarization direct binding, NHERF1 PDZ1; settings: titration with increasing N1P1
T2 sequence (O14745 1-139): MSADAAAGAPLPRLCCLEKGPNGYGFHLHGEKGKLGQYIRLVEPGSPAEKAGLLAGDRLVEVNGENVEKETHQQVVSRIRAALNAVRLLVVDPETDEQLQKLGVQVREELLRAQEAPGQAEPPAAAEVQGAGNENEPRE

[4] = target: T3, NHERF1 PDZ2 domain (N1P2) (Homo sapiens, UniProt O14745); experiment: Fluorescence polarization direct binding, NHERF1 PDZ2; settings: titration with increasing N1P2
T3 sequence (O14745 132-299): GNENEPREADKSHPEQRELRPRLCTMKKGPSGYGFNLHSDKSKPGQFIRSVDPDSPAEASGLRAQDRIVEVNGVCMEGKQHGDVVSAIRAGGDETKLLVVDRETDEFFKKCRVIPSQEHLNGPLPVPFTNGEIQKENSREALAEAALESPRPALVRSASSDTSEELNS

[5] = target: full-length CAL (Homo sapiens, UniProt Q9HD26); experiment: Fluorescence polarization direct binding, full-length CAL; settings: 30 nM reporter titrated with full-length CAL
How it was run: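 Direct titration: full-length CAL pre-incubated 10–30 min at room temperature in FP buffer (storage buffer 25 mM Tris pH 8.5, 150 mM NaCl, 0.02% NaN3, 0.1 mM ATP, plus 0.1 mg/mL bovine IgG, 0.5 mM Thesit) containing fluorescent peptide. Serially diluted into the same buffer, then 10 min incubation and 15 min equilibration at 24 °C. Polarization read at ex 485/em 525 nm.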

Ki [1]: 109 ± 12 µM
Ki [2]: 63 ± 15 µM
Molecule: CREKKFFSTIL [C-GBG4_10]

FP shift of reporter [3]: neither domain caused an FP shift
FP shift of reporter [4]: neither domain caused an FP shift
Molecule: F*C-SCR6: fluorescent reporter peptide with a scrambled sequence (C(fluorescein‑5‑maleimide)QVTLDR)

interaction in FP titration [5]: too weak to be fit
Molecule: CC(C)C[C@H](NC(=O)[C@H](CCCNC(=N)N)NC(=O)[C@@H](NC(=O)[C@H](CC(=O)O)NC(=O)[C@H](CCC(N)=O)NC(=O)[C@@H](NC(=O)[C@H](CCC(=O)O)NC(=O)[C@H](CCC(=O)O)NC(=O)[C@H](CCC(=O)O)NC(=O)[C@@H](NC(=O)c1ccc2c(c1)C(=O)OC21c2ccc(O)cc2Oc2cc(O)ccc21)[C@@H](C)O)C(C)C)[C@@H](C)O)C(=O)O [F*-CFTR10]

Reference: PMC2582146 (Biochemistry, 2008)
